From PubChem
Sampled rows, rich in hits. Any-hit rate of the full collection: about 2.5%.
PRMT1 inh: PRMT1 methyltransferase inhibitors, primary screen, biochemical, fluorescence polarization | inhibition, % at 2.79 µM | AID 652257, 2013 | recombinant PRMT1, activity-based probe fluorescence polarization | hit rate 1.3% among 370,000;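 active = inhibition above about 21% made by adding two undisclosed values, limit read from the data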
HTRA1 inh: HTRA1 serine protease inhibitors, primary screen, biochemical, fluorescence polarization, HTS. Q92743. recombinant HTRA1, FP-rhodamine activity-based probe. inhibition, % at 5.96 µM. hit rate 0.5% among 340,000; in the data active = inhibition above about 36%;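 note: 0% = enzyme with DMSO and 100% = wells lacking enzyme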
SIAE inh: human SIAE inhibitors, primary screen, biochemical, fluorescence polarization, FP-Rh probe, 1536-well HTS | Sialate O-acetylesterase (Homo sapiens), Q9HAT2 | SIAE FP-Rh probe binding | inhibition, % at 9.66 µM | hit rate 0.69% among 370,000;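 active = inhibition above a cutoff: mean of compounds within the control limits plus 3 SD of those, cut at about 17% in these data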;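 note: 0% = plate median of compound wells and 100% = probe without SIAE protein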
mABHD4 FP: ABHD4 inhibitors, primary screen, biochemical, fluorescence polarization, mouse; purified mABHD4, FP-Rh probe fluorescence polarization; AID 720543, 2013; inhibition, % at 8.92 µM; hit rate 0.54% among 370,000;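 active = inhibition exceeding the mean over every tested compound plus 3 SD, cut at about 30% in these data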;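 note: 0% = plate median of compound wells and 100% = S159A mutant with DMSO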
Target sequence (Q8VD66 whole entry, looked up): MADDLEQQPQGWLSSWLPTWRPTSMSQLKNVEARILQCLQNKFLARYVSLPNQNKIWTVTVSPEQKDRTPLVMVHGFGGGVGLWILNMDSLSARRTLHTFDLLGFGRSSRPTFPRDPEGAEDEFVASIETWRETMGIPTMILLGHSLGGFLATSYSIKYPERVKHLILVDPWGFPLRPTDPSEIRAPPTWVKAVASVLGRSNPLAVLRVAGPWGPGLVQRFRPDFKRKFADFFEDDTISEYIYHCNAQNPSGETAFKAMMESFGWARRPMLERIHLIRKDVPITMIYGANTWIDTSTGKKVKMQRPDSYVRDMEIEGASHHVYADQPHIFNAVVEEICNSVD
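Assay system: mouse ABHD4 enzyme, wild type / Also added: fluorescent activity-based probe FP-Rh / Doses: single nominal dose of 8.92 µM, 0.89% DMSO final / Timing: 45 min compound pre-incubation plus 60 min probe step, 25 °C / Signal: FP readout, ex 525 nm / em 598 nm / Control set: S159A mutant/DMSO as 100%, compound-well median as 0%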
TCR-CD3 inh: inhibitors of human TCR-CD3 interaction, primary screen, biochemical, fluorescence, TAMRA-labeled TCR probe | T-cell receptor (TCR) | inhibition, % at 9.4 µM | hit rate 0.37% among 360,000 | AID 651800, 2012; in the data active = inhibition above about 19%;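 note: recombinant mutant TCR 2C K166C tagged with TAMRA read by polarization; 0% = receptor in buffer alone and 100% = receptor with positive control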
PRMT1 inh conf: PRMT1 methyltransferase inhibitors, confirmation, biochemical, fluorescence polarization, triplicate. shares compounds with PRMT1 inh. recombinant His-PRMT1, activity-based probe fluorescence polarization. inhibition, % at 2.79 µM. hit rate 42% among 3,300. AID 687036, 2013;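 active = mean inhibition across replicates above the hit cutoff derived for the earlier primary screen, cut at about 22% in these data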
Numbers without * were called inactive; . = not tested or not shown.

SMILES	PRMT1 inh	HTRA1 inh	SIAE inh	mABHD4 FP	TCR-CD3 inh	PRMT1 inh conf
O=C(Nc1ccccc1)Nc1cc(S(=O)(=O)N2CCOCC2)ccc1N1CCCC1	29*	-6	-3	1	-7	1
Cc1nc2ccc(S(=O)(=O)NC(CC(C)C)C(=O)O)cc2s1 (centres undefined)	35*	-1	2	-12	4	3
COC(=O)[C@]12C[C@H](CC(=O)NCC3CCCCC3)C(=O)N(Cc3ccco3)C1=C[C@H](C1CCCC1)O[C@@H]2C	6	.	-2	-3	.	.
O=C(N/N=C/C=C/c1ccco1)/C(=C/c1ccccc1)NC(=O)c1ccccc1	30*	14	8	3	0	16
CN(C)C(CNC(=O)c1cccc(S(=O)(=O)Nc2ccc(SC(F)F)cc2)c1)c1ccccc1 (centres undefined)	44*	-2	-4	1	-9	62*
Cc1ccc(NCCC(=O)c2cccc([N+](=O)[O-])c2)c(C)c1	37*	-3	0	3	-7	40*
O=C1CCC[C@H]2C[C@H](NCc3cccc(I)c3)CC[C@]23CCCN13	3	.	-1	0	.	.
Nn1c(SCC(=O)Nc2nccs2)nnc1-c1cc(-c2ccccc2)n[nH]1	-1	.	-14	-66	.	.
CCN(CC)S(=O)(=O)c1ccc(C(=O)OCCN2C(=O)c3cccc4c(N5CCOCC5)ccc(c34)C2=O)cc1	1	3	0	4	7	.
COC(=O)CSCc1nc2ccccc2[nH]c1=O	34*	-1	9	1	4	55*
C(=Cc1c[nH]c2ccccc12)c1nccc2ccccc12	52*	8	1	-3	1	10
O=C(Nc1ccc(C(=O)O)cc1)/C(=C\c1ccco1)NC(=O)c1ccco1	47*	-1	-2	5	-4	8
CC(=O)Nc1ccc(S(=O)(=O)NC(C)c2ccncc2)cc1 (centres undefined)	1	-1	3	-1	-6	.
Cc1c(C(O)(c2ccccc2)c2ccccc2)[n+]2ccccc2n1C	-1	.	4	4	.	.
Cc1ccc(-n2c(SCC(=O)Nc3ccc4c5c(cccc35)CC4)nc(O)c(C)c2=O)cc1	37*	3	-1	0	-2	31*
COc1ccc(N2C(=O)CC(Sc3nc4ccccc4s3)C2=O)cc1 (centres undefined)	35*	-10	-8	-8	1	4
NC(=O)c1ccsc1NC(=O)CSc1n[nH]c(N)n1	-2	.	-1	4	7	.
O=C(CNc1ccc(F)cc1)c1ccccc1	0	-1	5	2	9	.
COc1cccc(NC(=O)c2nc(S(C)(=O)=O)ncc2Cl)c1	40*	-26	-2	-12	-6	14
Nc1c(C(=O)Nc2ccc(Cl)cc2)sc2nc(N3CCOCC3)c3c(c12)CCCC3	30*	-18	-7	4	4	46*
CN(C)S(=O)(=O)c1cccc(C(=O)N/N=C\c2ccccc2)c1	0	.	1	3	.	.
Cc1ccccc1C(=O)NNC(=S)NC(=O)COc1ccccc1	44*	1	7	-8	-10	9
NS(=O)(=O)c1ccc(NCc2cnc3ccccc3n2)cc1	0	5	4	2	5	.
COc1ccc(N2C(=O)CC(Sc3nc4ccccc4s3)C2=O)cc1OC (centres undefined)	26*	0	0	4	-1	23*
CC(C)c1ccc(CCNC(=O)CSC(=S)N2CCCC2)cc1	32*	-7	-4	-17	0	15
SMILES	PRMT1 inh	HTRA1 inh	SIAE inh	mABHD4 FP	TCR-CD3 inh	PRMT1 inh conf
CCCCOc1cccc(C(=O)NCCc2ccccc2-c2ccccc2CCC(=O)NCc2ccccc2)c1	-1	.	4	-2	.	.
Cc1nnc(SCC2=C(C(=O)O)N3C(=O)C(NC(=O)Cn4nc(C(F)F)c(Cl)c4C)C3SC2)s1 (centres undefined)	28*	-11	2	6	3	39*
COC(=O)[C@]12C[C@H](CC(=O)NCc3ccc(C)o3)C(=O)N(Cc3ccc4c(c3)OCO4)C1=C[C@H](C(C)C)O[C@@H]2C1CC1	3	.	2	-1	.	.
CCOc1ccccc1NC1=C(Cl)C(=O)N(c2ccc(OC)cc2)C1=O	8	-11	-2	0	5	.
Cc1ccc(Cn2cc(/C=N/Nc3ccc([N+](=O)[O-])cn3)c3ccccc32)cc1	3	-3	7	-3	3	.
NC(=O)c1ccccc1NCC(=O)c1ccc(F)cc1	34*	5	0	-8	-7	3
O=C(O)c1cc(-c2ccco2)nc2cc3ccccc3cc12	26*	-1	-3	6	2	22*
O=c1c([N+](=O)[O-])c(Cl)c2ccccc2n1Cc1ccccc1	43*	.	6	7	.	36*
CCc1cc2c(=O)n(Cc3ccco3)c(SCc3c(C)noc3C)nc2s1	53*	-37	7	-5	-6	8
CSC1=N/C(=C\c2ccc(C)o2)C(=O)S1	31*	6	-2	6	6	3
O=S(=O)(NCc1cn(Cc2ccccc2)nn1)c1ccccc1Br	3	.	-2	3	.	.
CCOC(=O)N1CCN(C(=O)C[C@H]2C[C@@]3(C(=O)OC)C(=C[C@H](C4CCCC4)O[C@@H]3C)N(CCc3ccc(OC)c(OC)c3)C2=O)CC1	-1	.	3	3	.	.
CCOC(=O)C1=C(C)N=c2s/c(=C\c3cccc(OCC(=O)O)c3)c(=O)n2C1c1ccccc1 (centres undefined)	32*	-5	-1	-9	6	9
CCOc1ccc(-n2c(SCC(=O)Nc3ccc(S(=O)(=O)Nc4cc(C)nc(C)n4)cc3)nnc2-c2ccc(OC)cc2)cc1	6	.	-9	-20	.	.
O=C(O)c1cccc(N/N=C/c2ccc(-c3ccccc3)cc2)c1	-1	-26	4	8	2	.
